Calls of active or inactive are those of the source. No cut-off for these calls is given here.

Series [1] deals with Mus musculus. The series is described as follows: Agonist activity at 5HT1A receptor in ip dosed Swiss albino mouse assessed as decrease in rectal temperature. The format is functional, organism-based. The method, boiled down: (§1)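 Male Albino Swiss mice (24–28 g), free food and water, room at 20 ± 1 °C; test agent suspended in 1% aqueous Tween 80, given ip at 10 ml/kg. Rectal temperature read with a thermometer at 30, 60, 90 and 120 min after dosing. Result expressed as Δt from basal temperature taken at the start; six to ten animals per group, each used once.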

The test system of series [2] is Mus musculus. The series is described as follows: Agonist activity at 5HT1A receptor in Swiss albino mouse assessed as decrease in rectal temperature at 5 mg/kg, ip after 90 mins. Set-up: dose 5 mg/kg. The series is classed as functional, organism-based. The method, boiled down: as §1
Series [3] concerns Mus musculus. The series can be described thus: Agonist activity at 5HT1A receptor in Swiss albino mouse assessed as decrease in rectal temperature at 10 mg/kg, ip after 60 mins. The series is classed as functional, organism-based. Also on record: dose 10 mg/kg. The method, boiled down: as §1
In series [4] the test system is Mus musculus. The series is described as follows: Agonist activity at 5HT1A receptor in Swiss albino mouse assessed as decrease in rectal temperature at 5 mg/kg, ip after 60 mins. Also on record: dose 5 mg/kg. The format is functional, organism-based. The method, boiled down: as §1
In series [5] the test system is Mus musculus. The series can be described thus: Agonist activity at 5HT1A receptor in Swiss albino mouse assessed as decrease in rectal temperature at 10 mg/kg, ip after 30 mins. The series is classed as functional, organism-based. Also on record: dose 10 mg/kg. A digest of the protocol:
as §1

In the next series the target is D(2) dopamine receptor (Rattus norvegicus, UniProt P61169). The series can be described thus: Displacement of [3H]spiperone from dopamine D2 receptor in rat striatum membrane after 30 mins by liquid scintillation counting. The series is classed as cell membranes. A digest of the protocol: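 Rat striatum homogenised in 50 mM potassium phosphate pH 7.4 and spun twice at 20000 × g. Membranes (3 mg wet weight) incubated with 1 nM [3H]-spiperone and test agent in 0.5 ml for 30 min at 37 °C. Nonspecific binding with (+)butaclamol. GF/B filtration, two washes with ice-cold buffer, scintillation counting; Ki from ≥3 experiments, 10 concentrations in triplicate.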

Series [6] concerns Mus musculus. The series can be described thus: Agonist activity at 5HT1A receptor in Swiss albino mouse assessed as decrease in rectal temperature at 5 mg/kg, ip after 30 mins. The series is classed as functional, organism-based. Also on record: dose 5 mg/kg. The method, boiled down:
as §1

Series [7] addresses 5-hydroxytryptamine receptor 2A (Rattus norvegicus, UniProt P14842). The series can be described thus: Displacement of [3H]ketanserin from 5HT2A receptor in rat cerebral cortex after 20 mins by liquid scintillation counting. The format is tissue-based. A digest of the protocol: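 Rat cerebral cortex homogenised in 50 mM Tris-HCl pH 7.7, spun at 32000 × g, preincubated 10 min at 37 °C, resuspended in 50 volumes. Incubated with 0.6 nM [3H]-ketanserin and test agent (10^-10 to 10^-4 M) at 37 °C for 20 min; mianserin as displacer. GF/B filtration, scintillation counting; Ki from ≥3 experiments, 10 concentrations in triplicate.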

For series [8], the target named is T1, 5-hydroxytryptamine receptor 1A (Rattus norvegicus, UniProt P19327).
T1 sequence (P19327 whole entry): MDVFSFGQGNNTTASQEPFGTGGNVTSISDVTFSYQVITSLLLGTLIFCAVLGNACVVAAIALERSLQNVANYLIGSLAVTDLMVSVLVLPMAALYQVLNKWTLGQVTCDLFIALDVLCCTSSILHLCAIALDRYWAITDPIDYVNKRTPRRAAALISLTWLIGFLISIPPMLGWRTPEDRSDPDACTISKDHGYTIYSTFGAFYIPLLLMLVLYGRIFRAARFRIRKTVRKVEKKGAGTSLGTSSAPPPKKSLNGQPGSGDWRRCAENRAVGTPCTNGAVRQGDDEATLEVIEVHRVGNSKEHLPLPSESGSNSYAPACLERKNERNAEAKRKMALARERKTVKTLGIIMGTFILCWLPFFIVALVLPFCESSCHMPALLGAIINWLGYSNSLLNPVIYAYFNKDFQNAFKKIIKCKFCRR
The series can be described thus: Displacement of [3H]8-OH-DPAT from 5HT1A receptor in rat cerebral cortex after 15 mins by liquid scintillation counting. The series is classed as tissue-based.

Series [9] concerns Mus musculus. The series is described as follows: Agonist activity at 5HT1A receptor in Swiss albino mouse assessed as decrease in rectal temperature at 10 mg/kg, ip after 90 mins. The series is classed as functional, organism-based. Also on record: dose 10 mg/kg. The method, boiled down: as §1
In series [10] the test system is Mus musculus. The series is described as follows: Agonist activity at 5HT1A receptor in Swiss albino mouse assessed as decrease in rectal temperature at 5 mg/kg, ip after 120 mins. The format is functional, organism-based. Also on record: dose 5 mg/kg. A digest of the protocol:
as §1

Series [11] has as its system Mus musculus. The series can be described thus: Agonist activity at 5HT1A receptor in Swiss albino mouse assessed as decrease in rectal temperature at 10 mg/kg, ip after 30 mins in presence of WAY 100635 administered 15 mins before drug challenge. The format is functional, organism-based. Also on record: dose 10 mg/kg. The method, boiled down:
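Male Albino Swiss mice (24–28 g). WAY 100635 (0.1 mg/kg, sc, in distilled water) given 15 min before test agent (ip, suspended in 1% Tween 80, 10 ml/kg). Rectal temperature recorded 30 and 60 min after test agent injection. Expressed as Δt versus basal temperature at the start of the experiment.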

The subject of another series is Rattus norvegicus. The series can be described thus: Behavioral activity in Wistar rat assessed as reduction of 8-OH-DPAT-induced lower lip retraction at 10 to 20 mg/kg, ip administered 45 mins before 8-OH-DPAT challenge. The series is classed as functional, organism-based.
In series [12] the test system is Mus musculus. The series can be described thus: Anxiolytic activity in Swiss albino mouse assessed as number of punished crossings at 10 mg/kg, ip administered 30 mins before test measured for 60s by four plate test. Conditions: route intraperitoneal. The format is functional. A digest of the protocol: (§2)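 Male Albino Swiss mice. Box with four metal floor plates separated by 4 mm gaps; 120 V between adjacent plates for 0.5 s delivered on crossing. Mice explored 15 s before testing. Agent (ip, 1% Tween 80) given 30 min before the test. Punished crossings counted; n = 10 mice per group, mean ± SEM.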

Series [13] relates to Mus musculus. The series is described as follows: Anxiolytic activity in Swiss albino mouse assessed as number of punished crossings at 20 mg/kg, ip. administered 30 mins before test measured for 60s by four plate test. The series is classed as functional. A digest of the protocol: as §2
Series [14] relates to Mus musculus. The series can be described thus: Antidepressant activity in Swiss albino mouse assessed as reduction of immobility time at 10 mg/kg, ip administered 30 mins before test by forced swimming test. The format is functional. Conditions: route intraperitoneal. The method, boiled down: (§3)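 Male Albino Swiss mice (24–28 g); agent suspended in 1% aqueous Tween 80, ip 10 ml/kg, 30 min before the test. Total immobility time scored over the last 4 min of a 6-min swim session. n = 8–10 mice per group; mean ± SEM, compared with vehicle.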

Series [15] has as its system Mus musculus. The series can be described thus: Antidepressant activity in Swiss albino mouse assessed as reduction of immobility time at 20 mg/kg, ip administered 30 mins before test by forced swimming test. The format is functional. To be noted: route intraperitoneal. A digest of the protocol:
as §3

Series [16] concerns Mus musculus. The series is described as follows: Antidepressant activity in Swiss albino mouse assessed as reduction of immobility time at 30 mg/kg, ip administered 30 mins before test by forced swimming test. The series is classed as functional. To be noted: route intraperitoneal. A digest of the protocol: as §3
The subject of series [17] is Mus musculus. The series can be described thus: Sedative activity in Swiss albino mouse assessed as reduction on spontaneous locomotor activity at 20 mg/kg, ip administered 30 mins before test measured for 6 mins. The format is ADME, organism-based. Set-up: dose 20 mg/kg, route intraperitoneal. To be noted: in vivo, 0.1 h. The method, boiled down: (§4)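 Male Albino Swiss mice (24–28 g); agent ip in 1% Tween 80, 30 min before the test. Locomotor activity counted as number of crossings during 6-min and 30-min sessions. n = 8–10 mice per group; mean ± SEM versus vehicle.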

Series [18] deals with Mus musculus. The series is described as follows: Sedative activity in Swiss albino mouse assessed as reduction on spontaneous locomotor activity at 20 mg/kg, ip administered 30 mins before test measured for 30 mins. The format is ADME, organism-based. Also on record: dose 20 mg/kg, route intraperitoneal. Conditions: in vivo, 0.5 h. A digest of the protocol:
as §4

The test system of series [19] is Mus musculus. The series can be described thus: Sedative activity in Swiss albino mouse assessed as reduction on spontaneous locomotor activity at 30 mg/kg, ip administered 30 mins before test measured for 6 mins. The series is classed as ADME, organism-based. Set-up: dose 30 mg/kg, route intraperitoneal. To be noted: in vivo, 0.1 h. The method, boiled down:
as §4

Series [20] concerns Mus musculus. The series can be described thus: Sedative activity in Swiss albino mouse assessed as reduction on spontaneous locomotor activity at 30 mg/kg, ip administered 30 mins before test measured for 30 mins. The format is ADME, organism-based. To be noted: in vivo, 0.5 h. Also on record: dose 30 mg/kg, route intraperitoneal. A digest of the protocol:
as §4

The subject of series [21] is Mus musculus. The series can be described thus: Sedative activity in Swiss albino mouse assessed as reduction on spontaneous locomotor activity at 10 mg/kg, ip administered 30 mins before test measured for 6 mins. The series is classed as ADME, organism-based. Also on record: dose 10 mg/kg, route intraperitoneal. To be noted: in vivo, 0.1 h.
Series [22] relates to Mus musculus. The series is described as follows: Sedative activity in Swiss albino mouse assessed as reduction on spontaneous locomotor activity at 10 mg/kg, ip administered 30 mins before test measured for 30 mins. The series is classed as ADME, organism-based. Also on record: dose 10 mg/kg, route intraperitoneal. To be noted: in vivo, 0.5 h.

5-hydroxytryptamine receptor 2A, sequence (P14842 whole entry): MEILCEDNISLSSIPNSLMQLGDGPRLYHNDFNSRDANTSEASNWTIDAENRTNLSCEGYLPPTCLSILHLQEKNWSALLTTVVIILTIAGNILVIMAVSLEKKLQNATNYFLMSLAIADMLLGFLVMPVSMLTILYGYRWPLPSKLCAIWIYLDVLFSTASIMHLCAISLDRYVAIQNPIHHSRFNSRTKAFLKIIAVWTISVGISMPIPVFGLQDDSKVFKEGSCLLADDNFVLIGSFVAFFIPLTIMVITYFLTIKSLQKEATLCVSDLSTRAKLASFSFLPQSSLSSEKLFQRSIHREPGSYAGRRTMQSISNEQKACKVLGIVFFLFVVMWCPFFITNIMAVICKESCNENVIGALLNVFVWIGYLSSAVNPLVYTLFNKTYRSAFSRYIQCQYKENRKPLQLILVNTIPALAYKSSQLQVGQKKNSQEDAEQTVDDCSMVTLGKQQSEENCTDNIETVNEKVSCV
D(2) dopamine receptor, sequence (P61169 whole entry): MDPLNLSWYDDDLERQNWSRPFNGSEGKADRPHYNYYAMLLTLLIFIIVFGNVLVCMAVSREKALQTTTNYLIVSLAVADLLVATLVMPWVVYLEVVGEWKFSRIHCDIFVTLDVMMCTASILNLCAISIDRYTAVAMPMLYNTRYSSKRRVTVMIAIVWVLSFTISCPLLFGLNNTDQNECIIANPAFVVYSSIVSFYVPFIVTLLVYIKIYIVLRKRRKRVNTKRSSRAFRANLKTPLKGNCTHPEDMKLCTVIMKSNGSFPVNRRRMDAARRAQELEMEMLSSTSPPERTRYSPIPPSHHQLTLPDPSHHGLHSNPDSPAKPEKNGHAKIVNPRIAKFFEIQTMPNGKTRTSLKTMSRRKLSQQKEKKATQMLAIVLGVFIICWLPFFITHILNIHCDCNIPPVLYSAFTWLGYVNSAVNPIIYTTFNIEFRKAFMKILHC

On to `Cn1c(=O)c2c(nc3n(CCCN4CCN(c5ccccc5)CC4)ccn23)n(C)c1=O`, for which the Activity entry in the series on Mus musculus [1] was “Dose-dependent effect”; with Mus musculus [12], 4.7; with Mus musculus [13] it was 6.3; in the series on Mus musculus [14] it was 147.5 s; in the series with Mus musculus [15], 87.9 s; in the series on Mus musculus [16], 88.9 s. For the same compound, the Activity in the series on Mus musculus [17] is on record as 146.4; with Mus musculus [18] it was 255.6; in the series on Mus musculus [19] it was 139.2; in the series with Mus musculus [20] it was 221. Further, the deltaT in the series with Mus musculus [2] was -0.2 °C; in the series with Mus musculus [3], -0.4 °C; with Mus musculus [4], -0.4 °C; in the series with Mus musculus [5], -1.2 °C; with Mus musculus [6], -0.6 °C; in the series with Mus musculus [9], -0.4 °C. Further, the deltaT with Mus musculus [10] is 0 °C; with Mus musculus [11] it was -0.3 °C. Further, the Ki on D(2) dopamine receptor was > 1000 nM; in series [7], > 1000 nM; in series [8], 24.8 nM. The result in the series on Rattus norvegicus was Active.

Regarding `CN(C)CCCN1c2ccccc2CCc2ccccc21` [IMIPRAMINE], the Activity with Mus musculus [21] was determined as 338; in the series on Mus musculus [22], 876.8; in the series on Mus musculus [14], 149.1 s; in the series on Mus musculus [15], 107.8 s; in the series on Mus musculus [16], 76.4 s; in the series with Mus musculus [17] it was 314.9. Besides, the figures for the Activity in the series with Mus musculus [18], in the series on Mus musculus [19] and in the series on Mus musculus [20] were 625.3, 300.9 and 602.3, respectively.

For the origin of these results see ChEMBL document CHEMBL1155976, “Synthesis and preliminary pharmacological evaluation of imidazo[2,1-f]purine-2,4-dione derivatives” (Eur J Med Chem, 2009).
